From ChEMBL document CHEMBL1671829, “Activation of Neuropeptide FF Receptors by Kisspeptin Receptor Ligands” (ACS Med Chem Lett, 2011) come the findings set out here.

Active and inactive are the calls of the source. No cut-off for these calls is given here. Bounds are passed on as bounds.

Assay [1] deals with Rattus norvegicus. The assay can be described thus: Increase of luteinizing hormone level in Wistar-imamichi rat plasma at 0.25 nmol, administered intracerebroventricularly in preoptic area after 3 hrs measured every 6 mins by double-antibody radioimmunoassay. It is filed as functional, organism-based. The gist of the method:
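Male rats given 0.25 nmol peptide into the preoptic area. Blood sampled every 6 min over 3 h; plasma LH expressed as area under the curve. Mean ± SEM of five or more experiments.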

For assay [2], the target named is T1, Neuropeptide FF receptor 1 (Homo sapiens, UniProt Q9GZQ6). The assay can be described thus: Displacement of (D-[125I]Tyr1, MePhe3)-NPFF from NPFFR1 after 2 hrs. The gist of the method: (§1)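 Dose–response inhibition of (d-[125I]Tyr1, MePhe3)-NPFF binding to NPFFR1 or NPFFR2. IC50 is the concentration giving 50% inhibition of radioligand binding, taken from dose–response curves built from triplicate data points.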
T1 sequence (Q9GZQ6 whole entry): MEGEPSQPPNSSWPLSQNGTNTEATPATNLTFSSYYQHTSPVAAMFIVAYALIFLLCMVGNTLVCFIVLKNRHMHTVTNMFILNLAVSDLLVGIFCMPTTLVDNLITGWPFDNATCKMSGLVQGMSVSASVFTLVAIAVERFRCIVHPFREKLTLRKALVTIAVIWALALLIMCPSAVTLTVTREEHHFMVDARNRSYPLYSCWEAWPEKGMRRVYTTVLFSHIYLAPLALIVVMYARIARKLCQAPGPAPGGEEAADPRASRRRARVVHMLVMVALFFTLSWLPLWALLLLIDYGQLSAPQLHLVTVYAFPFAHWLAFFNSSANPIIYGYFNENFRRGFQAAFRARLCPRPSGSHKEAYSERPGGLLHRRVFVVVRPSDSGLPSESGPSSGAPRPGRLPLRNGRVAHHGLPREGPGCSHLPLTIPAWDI

Assay [3] deals with T2, Neuropeptide FF receptor 2 (Homo sapiens, UniProt Q9Y5X5). The assay can be described thus: Agonist activity at NPFFR2 expressed in CHO cells assessed as inhibition of forskolin-induced cAMP accumulation at up to 100 uM after 30 mins. (In general: cAMP levels reflect the balance of adenylyl cyclase and phosphodiesterase activity.)
T2 sequence (Q9Y5X5 whole entry): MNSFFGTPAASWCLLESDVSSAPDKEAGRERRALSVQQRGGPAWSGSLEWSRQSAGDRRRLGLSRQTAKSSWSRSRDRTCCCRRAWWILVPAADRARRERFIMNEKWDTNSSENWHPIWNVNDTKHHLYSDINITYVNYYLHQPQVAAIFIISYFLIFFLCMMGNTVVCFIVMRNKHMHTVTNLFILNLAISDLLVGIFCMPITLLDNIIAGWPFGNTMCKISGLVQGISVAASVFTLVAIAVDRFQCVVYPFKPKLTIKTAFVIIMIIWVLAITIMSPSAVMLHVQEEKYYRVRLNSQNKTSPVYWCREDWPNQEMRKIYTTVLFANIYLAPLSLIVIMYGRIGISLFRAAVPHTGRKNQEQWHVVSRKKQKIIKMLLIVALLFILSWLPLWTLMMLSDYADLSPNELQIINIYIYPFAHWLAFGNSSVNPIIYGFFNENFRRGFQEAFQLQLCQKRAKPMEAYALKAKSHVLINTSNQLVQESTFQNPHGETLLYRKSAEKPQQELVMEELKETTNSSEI
Assay [4] concerns the target T1, Neuropeptide FF receptor 1. The assay can be described thus: Agonist activity at NPFFR1 expressed in CHO cells assessed as inhibition of forskolin-induced cAMP accumulation at up to 100 uM after 30 mins.
Assay [5] has as its target T2, Neuropeptide FF receptor 2. Description: Displacement of (D-[125I]Tyr1, MePhe3)-NPFF from NPFFR2 after 2 hrs. The gist of the method: as §1
Assay [6] is filed under the species Rattus norvegicus. The assay can be described thus: Increase of GnRH release in Wistar-imamichi rat median eminence at 0.1 uM after 30 mins by double-antibody radioimmunoassay. It is filed as functional. The gist of the method:
(§2)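 Rat median eminence incubated in vitro with peptide. Released GnRH quantified by double-antibody radioimmunoassay with [125I]-labeled GnRH; mean ± SEM of triplicate or more experiments.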

The target of assay [7] is T1, Neuropeptide FF receptor 1. Description: Agonist activity at NPFFR1 expressed in HEK293T cells co-expressing Gqi5 assessed as increase of intracellular calcium mobilization at 0.24 uM after 1 hr. It is filed as functional, cell-based. To be noted: HEK-293T. A general note: Calcium assays in cells follow changes in intracellular calcium, usually with a dye or a luminescent sensor.

In assay [8] the target is T3, KiSS-1 receptor (Homo sapiens, UniProt Q969F8). Description: Agonist activity at GPR54 expressed in CHO cells assessed as increase of intracellular calcium mobilization at 10 uM after 1 hr. The format is functional, cell-based.
T3 sequence (Q969F8 whole entry): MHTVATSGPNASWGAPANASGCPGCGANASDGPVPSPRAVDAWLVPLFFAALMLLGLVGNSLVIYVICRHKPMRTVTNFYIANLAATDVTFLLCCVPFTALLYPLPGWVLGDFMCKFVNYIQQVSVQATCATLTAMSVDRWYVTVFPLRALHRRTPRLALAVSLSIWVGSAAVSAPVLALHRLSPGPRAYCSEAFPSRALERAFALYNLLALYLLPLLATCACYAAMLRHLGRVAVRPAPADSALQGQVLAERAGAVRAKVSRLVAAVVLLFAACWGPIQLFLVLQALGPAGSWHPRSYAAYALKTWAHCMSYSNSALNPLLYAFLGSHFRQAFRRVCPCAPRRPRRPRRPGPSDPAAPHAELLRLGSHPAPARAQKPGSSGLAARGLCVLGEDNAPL
Assay [9] deals with T3, KiSS-1 receptor. Description: Displacement of [125I]kisspeptin-15 from GPR54. A general note: Loss of bound radioactivity is the signal in a displacement assay; it reports binding, not function.
Assay [10] has as its target T4, Prolactin-releasing peptide receptor (Homo sapiens) (UniProt P49683).
T4 sequence (whole entry): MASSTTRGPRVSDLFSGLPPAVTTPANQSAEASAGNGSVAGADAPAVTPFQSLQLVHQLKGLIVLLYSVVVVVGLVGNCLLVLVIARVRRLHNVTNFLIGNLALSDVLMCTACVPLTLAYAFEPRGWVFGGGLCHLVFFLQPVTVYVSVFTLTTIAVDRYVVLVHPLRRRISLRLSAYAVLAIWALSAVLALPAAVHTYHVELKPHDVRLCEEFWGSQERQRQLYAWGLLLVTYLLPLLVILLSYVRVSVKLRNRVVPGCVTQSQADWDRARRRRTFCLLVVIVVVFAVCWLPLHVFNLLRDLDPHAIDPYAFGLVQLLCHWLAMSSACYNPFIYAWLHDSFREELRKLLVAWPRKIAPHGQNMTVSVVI
The assay can be described thus: Displacement of [125I]-prolactin releasing peptide-20 from PrRPR at 10 uM after 30 mins. The gist of the method: (§3)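 Single-point radioligand binding inhibition on receptor membrane preparations, test peptide at 10 μM. Radioligands are [125I]Tyr9-galanin for GALR1–3, [125I]-prolactin-releasing peptide-20 for PrRPR, and (d-[125I]Tyr1, MePhe3)-NPFF for NPFFR1 and NPFFR2. Read-out is % inhibition of specific binding, mean of duplicate analyses.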

For assay [11], the target named is T2, Neuropeptide FF receptor 2. Description: Agonist activity at NPFFR2 expressed in HEK293T cells co-expressing Gqi5 assessed as increase of intracellular calcium mobilization after 1 hr. The format is functional, cell-based. To be noted: HEK-293T.
Assay [12] deals with T5, Galanin receptor type 3 (Homo sapiens) (UniProt O60755).
T5 sequence (whole entry): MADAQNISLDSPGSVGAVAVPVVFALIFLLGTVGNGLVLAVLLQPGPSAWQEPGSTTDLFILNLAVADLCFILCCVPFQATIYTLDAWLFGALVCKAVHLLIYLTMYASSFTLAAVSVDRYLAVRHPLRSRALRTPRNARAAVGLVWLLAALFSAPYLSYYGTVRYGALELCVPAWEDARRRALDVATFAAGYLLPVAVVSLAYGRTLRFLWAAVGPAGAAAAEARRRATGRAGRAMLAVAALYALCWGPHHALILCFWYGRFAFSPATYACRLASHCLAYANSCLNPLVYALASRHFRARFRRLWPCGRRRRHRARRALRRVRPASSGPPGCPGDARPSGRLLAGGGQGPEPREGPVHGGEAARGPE
The assay can be described thus: Displacement of [125I]-Tyr9-galanin from GalR3 at 10 uM after 1 hr. In short, it runs like this: as §3

The target of assay [13] is T1, Neuropeptide FF receptor 1. The assay can be described thus: Displacement of (D-[125I]Tyr1, MePhe3)-NPFF from NPFFR1 at 10 uM after 2 hrs. The gist of the method: as §3
Assay [14] has as its target T1, Neuropeptide FF receptor 1. Description: Agonist activity at NPFFR1 expressed in HEK293T cells co-expressing Gqi5 assessed as increase of intracellular calcium mobilization after 1 hr. It is filed as functional, cell-based. To be noted: HEK-293T.
The target in assay [15] is T2, Neuropeptide FF receptor 2. The assay can be described thus: Displacement of (D-[125I]Tyr1, MePhe3)-NPFF from NPFFR2 at 10 uM after 2 hrs. The gist of the method: as §3
The species entered for assay [16] is Rattus norvegicus. Description: Increase of GnRH release in Wistar-imamichi rat median eminence at 1 uM after 30 mins by double-antibody radioimmunoassay. It is filed as functional. The gist of the method:
as §2

Assay [17] has as its target T6, Galanin receptor type 1 (Homo sapiens) (UniProt P47211).
T6 sequence (whole entry): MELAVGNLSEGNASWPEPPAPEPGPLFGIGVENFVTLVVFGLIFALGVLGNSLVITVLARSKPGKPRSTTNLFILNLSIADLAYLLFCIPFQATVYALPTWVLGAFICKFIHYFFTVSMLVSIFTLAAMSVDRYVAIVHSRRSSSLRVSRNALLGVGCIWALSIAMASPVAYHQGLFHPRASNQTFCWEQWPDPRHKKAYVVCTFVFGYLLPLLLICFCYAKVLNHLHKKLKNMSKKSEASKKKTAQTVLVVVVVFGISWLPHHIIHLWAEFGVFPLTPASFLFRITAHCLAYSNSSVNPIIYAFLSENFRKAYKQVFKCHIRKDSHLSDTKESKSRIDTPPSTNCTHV
Description: Displacement of [125I]-Tyr9-galanin from GalR1 at 10 uM after 1 hr. The gist of the method: as §3

Assay [18] addresses T7, Galanin receptor type 2 (Homo sapiens) (UniProt O43603).
T7 sequence (whole entry): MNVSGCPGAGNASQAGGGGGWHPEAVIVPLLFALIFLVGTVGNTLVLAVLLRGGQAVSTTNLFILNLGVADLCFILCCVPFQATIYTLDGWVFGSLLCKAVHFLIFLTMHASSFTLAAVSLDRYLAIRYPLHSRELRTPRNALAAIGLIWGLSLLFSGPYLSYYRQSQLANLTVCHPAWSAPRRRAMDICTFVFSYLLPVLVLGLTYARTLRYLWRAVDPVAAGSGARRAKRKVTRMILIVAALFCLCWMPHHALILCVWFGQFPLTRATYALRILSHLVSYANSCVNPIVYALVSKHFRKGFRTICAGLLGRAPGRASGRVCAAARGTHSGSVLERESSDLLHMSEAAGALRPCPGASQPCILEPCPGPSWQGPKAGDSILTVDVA
The assay can be described thus: Displacement of [125I]-Tyr9-galanin from GalR2 at 10 uM after 1 hr. The gist of the method:
as §3

The term IC50 denotes the concentration that inhibits the measured activity by half.

With `CC(C)C[C@H](NC(=O)CNC(=O)[C@H](Cc1ccccc1)NC(=O)[C@H](CO)NC(=O)[C@H](CC(N)=O)NC(=O)[C@H](Cc1c[nH]c2ccccc12)NC(=O)[C@H](CC(N)=O)NC(=O)[C@@H](N)Cc1ccc(O)cc1)C(=O)N[C@@H](CCCNC(=N)N)C(=O)N[C@@H](Cc1ccccc1)C(N)=O` [KISSPEPTIN-10], the outcome in the assay on Rattus norvegicus [1] and in the assay listed under Rattus norvegicus [6] was Active. Moreover, the figures for the IC50 in assay [2] and in assay [5] were 4.7 nM and 76 nM, respectively. Also, the inhibition entry in assay [3] and in [4] was “Active” throughout. For the same compound, the Activity in assay [7] came out at 86%.

For the compound `N=C(N)NCCC[C@H](NC(=O)C12CC3CC(CC(C3)C1)C2)C(=O)N[C@@H](Cc1ccccc1)C(N)=O`, the result on KiSS-1 receptor [8] was inactive.

Regarding H-SLAAPQRF-OH, the IC50 in assay [2] was 1.9 nM; in [5], 0.79 nM; at KiSS-1 receptor [9], more than 30000 nM.

In the case of `CC(C)C[C@H](/C=C/CNC(=O)[C@H](Cc1ccccc1)NC(=O)c1ccc(F)cc1)C(=O)N[C@@H](CCCNC(=N)N)C(=O)N[C@@H](Cc1c[nH]c2ccccc12)C(N)=O`, the Activity in assay [10] was 16.1%; in assay [11] it was “Dose-dependent effect”; in [13], 88.3%; in assay [14], “Dose-dependent effect”; in [15] it was 95.7%; in [7], 52%. Moreover, the result with Rattus norvegicus [1] and in the assay filed under Rattus norvegicus [16] was Active. The inhibition entry in assay [3] and in assay [4] was “Active” throughout. The outcome in assay [12], in assay [17] and in assay [18] was inactive.

On to `NC(=O)[C@H](Cc1ccccc1)NC(=O)[C@H](CCCN=C(N)N)NC(=O)C12CC3CC(CC(C3)C1)C2`, for which the IC50 at KiSS-1 receptor [9] stood at 830 nM.

With `CC(C)C[C@H](NC(=O)CNC(=O)[C@H](Cc1ccccc1)NC(=O)c1ccc(F)cc1)C(=O)N[C@@H](CCCN=C(N)N)C(=O)N[C@@H](Cc1c[nH]c2ccccc12)C(N)=O`, the IC50 in assay [2] came out at 160 nM; in assay [5], 1800 nM.

Regarding `CN(C)c1cccc2c(S(=O)(=O)N3CCC[C@H]3C(=O)N[C@@H](CCC(N)=O)C(=O)N[C@@H](CCCNC(=N)N)C(=O)N[C@@H](Cc3ccccc3)C(N)=O)cccc12`, the result on KiSS-1 receptor [8] was inactive. Besides, at KiSS-1 receptor [9], the IC50 was determined as 16000 nM.

`CC(C)C[C@H](/C=C/CNC(=O)[C@H](Cc1ccccc1)NC(=O)c1ccc(F)cc1)C(=O)N[C@@H](CCCN=C(N)N)C(=O)N[C@@H](Cc1c[nH]c2ccccc12)C(N)=O`: the IC50 in [2] was determined as 640 nM; in assay [5], 2400 nM.

As for `CC(C)C[C@H](NC(=O)CNC(=O)[C@H](Cc1ccccc1)NC(=O)c1ccc(F)cc1)C(=O)N[C@@H](CCCNC(=N)N)C(=O)N[C@@H](Cc1c[nH]c2ccccc12)C(N)=O`, the Activity in [10] was 21.1%; in assay [11], “Dose-dependent effect”; in [13] it was 99.4%; in assay [14], “Dose-dependent effect”; in assay [15] it was 90.7%; in assay [7], 49%. Further, the result in the assay with Rattus norvegicus [1] and in the assay listed under Rattus norvegicus [16] was Active. In addition, the inhibition result in [3] and in [4] was “Active” throughout. Further, the outcome in assay [12], in assay [17] and in assay [18] was inactive.
